# Data: ChEMBL document CHEMBL3792333, “The discovery of indole derivatives as novel hepatitis C virus inhibitors” (Eur J Med Chem, 2016)
# Active and inactive are the calls of the source. The calls are words filed in the database; no cut-off is given here.
# Legend:
# [1] = Selectivity index, ratio of CC50 for human Huh7.5.1 cells infected with Hepatitis C virus JFH-1 to EC50 for Hepatitis C virus JFH-1 infected in human Huh7.5.1 cells; type: toxicity, cell-based, Huh-7; settings: read-out: Ratio CC50/EC50
# Procedure, shortened: (§1)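 Huh7.5.1 cells were seeded and grown 24 h at 37 °C, 5% CO₂. They were then treated with serially diluted compound and infected with Renilla luciferase-linked HCV(JFH-1) reporter virus. Luminescence was read at 48 hpi, and EC₅₀ and CC₅₀ were derived from it. SI is CC₅₀/EC₅₀. Results are the mean of three independent experiments with SD.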
# Hepatitis C virus [2] = test: Antiviral activity against Hepatitis C virus JFH-1 infected in human Huh7.5.1 cells measured 48 hrs post infection by luciferase reporter gene assay; type: functional, organism-based, Hepacivirus hominis; settings: JFH-1, Huh-7, 48 h; procedure, shortened: as §1
# [3] = Cytotoxicity against human Huh7.5.1 cells infected with Hepatitis C virus JFH-1 measured 48 hrs post infection by luciferase reporter gene assay; type: cell-based, Huh-7; procedure, shortened: as §1
# Hepatitis C virus [4] = test: Antiviral activity against Hepatitis C virus JFH-1 infected in human Huh7.5.1 cells assessed as inhibition of viral entry at 5 uM treated 1 hr post infection incubated for 24 hrs by luciferase reporter gene assay; type: functional, organism-based; settings: Hepacivirus hominis, Huh-7
# Procedure, shortened: (§2)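 Huh7.5.1 cells were seeded at 3×10⁴/well in 10% FBS-DMEM and grown overnight at 37 °C, 5% CO₂. Compound was added with 100 TCID₅₀ of HCV(JFH-1) Renilla luciferase reporter virus (0 h), or at -6 to 10 hpi. Cells were incubated 24 h at 37 °C, and luciferase activity was compared with 0.5% DMSO mock cultures.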
# Hepatitis C virus [5] = test: Antiviral activity against Hepatitis C virus JFH-1 infected in human Huh7.5.1 cells assessed as inhibition of viral RNA replication at 5 uM treated 2 to 10 hrs post infection incubated for 24 hrs by luciferase reporter gene assay; type: functional, organism-based; settings: Hepacivirus hominis, Huh-7; procedure, shortened: as §2
# Hepatitis C virus [6] = test: Antiviral activity against Hepatitis C virus JFH-1 infected in human Huh7.5.1 cells assessed as inhibition of viral entry at 5 uM treated 2 to 6 hrs prior infection incubated for 24 hrs by luciferase reporter gene assay; type: functional, organism-based; settings: Hepacivirus hominis, Huh-7; procedure, shortened: as §2
# Hepatitis C virus [7] = test: Antiviral activity against Hepatitis C virus JFH-1 infected in human Huh7.5.1 cells assessed as inhibition of viral entry at 5 uM treated immediately after viral infection incubated for 24 hrs by luciferase reporter gene assay; type: functional, organism-based; settings: Hepacivirus hominis, Huh-7; procedure, shortened: as §2
# Hepatitis C virus [8] = test: Antiviral activity against Hepatitis C virus JFH-1 infected in human Huh7.5.1 cells assessed as inhibition of viral entry at 2 uM treated 2 to 6 hrs prior infection incubated for 24 hrs by luciferase reporter gene assay; type: functional, organism-based; settings: Hepacivirus hominis, Huh-7; procedure, shortened: as §2
# Hepatitis C virus [9] = test: Antiviral activity against Hepatitis C virus JFH-1 infected in human Huh7.5.1 cells assessed as inhibition of viral entry at 2 uM treated immediately after viral infection incubated for 24 hrs by luciferase reporter gene assay; type: functional, organism-based; settings: Hepacivirus hominis, Huh-7; procedure, shortened: as §2
# Hepatitis C virus [10] = test: Antiviral activity against Hepatitis C virus JFH-1 infected in human Huh7.5.1 cells assessed as inhibition of viral entry at 2 uM treated 1 hr post infection incubated for 24 hrs by luciferase reporter gene assay; type: functional, organism-based; settings: Hepacivirus hominis, Huh-7; procedure, shortened: as §2
# Hepatitis C virus [11] = test: Antiviral activity against Hepatitis C virus JFH-1 infected in human Huh7.5.1 cells assessed as inhibition of viral RNA replication at 2 uM treated 2 to 10 hrs post infection incubated for 24 hrs by luciferase reporter gene assay; type: functional, organism-based; settings: Hepacivirus hominis, Huh-7; procedure, shortened: as §2
Compound,EC50 (Hepatitis C virus [2]) [µM],selectivity ratio [1],CC50 at 48 h [3] [µM],also measured
CC1=NN(c2ccc(F)cc2)C(=O)/C1=C/c1cn(C[C@H](O)CNCCCN2CCOCC2)c2ccccc12,0.72,> 69.4,> 50,–
CC1=NN(c2cccc(C(F)(F)F)c2)C(=O)/C1=C/c1cn(CC(O)CNCCCN2CCOCC2)c2ccccc12 (racemic),2.08,8.57,17.8,–
CC1=NN(c2ccccc2)C(=O)/C1=C/c1cn(CC2CO2)c2ccccc12 (centres undefined),5.78,8.02,46.3,inhibition (Hepatitis C virus [4]): Active; inhibition (Hepatitis C virus [5]): inactive; inhibition (Hepatitis C virus [6]): Active; inhibition (Hepatitis C virus [7]): Active
CC1=NN(c2ccccc2)C(=O)/C1=C/c1cn(C[C@H](O)CNCCCN2CCOCC2)c2ccccc12,1.25,> 40,> 50,–
CC1=NN(c2ccc(Cl)cc2)C(=O)/C1=C/c1cn(CC2CO2)c2ccccc12 (centres undefined),6.82,5.17,35.3,–
CC1=NN(c2ccccc2)C(=O)/C1=C/c1cn(CC(O)CN2CCOCC2)c2ccccc12 (racemic),21.9,> 2.29,> 50,–
CCCCNCC(O)Cn1cc(/C=C2/C(=O)N(c3ccccc3)N=C2C)c2ccccc21 (racemic),> 50,–,> 50,–
CC1=NN(c2ccc(Cl)cc2)C(=O)/C1=C/c1cn(CC(O)CNCCCN2CCOCC2)c2ccccc12 (racemic),3.42,5.12,17.5,–
CC1=NN(c2cccc(F)c2)C(=O)/C1=C/c1cn(C[C@@H](O)CNCCCN2CCOCC2)c2ccccc12,5.87,3.97,23.3,–
CC1=NN(c2ccc(C)cc2)C(=O)/C1=C/c1cn(CC(O)CNCCCN2CCOCC2)c2ccccc12 (racemic),1.83,19.8,36.2,–
CC1=NN(c2ccccc2)C(=O)/C1=C/c1cn(CC(O)CNCc2ccccc2)c2ccccc12 (racemic),> 50,–,> 50,–
CC1=NN(c2ccc(C(F)(F)F)cc2)C(=O)/C1=C/c1cn(CC2CO2)c2ccccc12 (centres undefined),7.86,5.14,40.4,–
CCCCN(CCCC)CC(O)Cn1cc(/C=C2/C(=O)N(c3ccccc3)N=C2C)c2ccccc21 (racemic),> 50,–,> 50,–
CC1=NN(c2ccccc2)C(=O)/C1=C/c1cn(C)c2ccccc12,21.2,> 2.36,> 50,–
CC1=NN(c2ccccc2F)C(=O)/C1=C/c1cn(CC2CO2)c2ccccc12 (centres undefined),5.11,5.95,30.4,–
COc1ccc(N2N=C(C)/C(=C\c3cn(CC4CO4)c4ccccc34)C2=O)cc1 (centres undefined),2.06,5.76,11.9,–
CC1=NN(c2ccc(F)cc2)C(=O)/C1=C/c1cn(CC2CO2)c2ccccc12 (centres undefined),3.24,> 15.4,> 50,–
CC1=NN(c2ccc(F)cc2)C(=O)/C1=C/c1cn(CC(O)CNCCCN2CCOCC2)c2ccccc12 (racemic),1.02,45.6,46.5,inhibition (Hepatitis C virus [8]): Active; inhibition (Hepatitis C virus [9]): Active; inhibition (Hepatitis C virus [10]): Active; inhibition (Hepatitis C virus [11]): inactive
CC1=NN(c2ccccc2)C(=O)/C1=C/c1c[nH]c2ccccc12,24.5,> 2.03,> 50,–

# Second part, led by results:
EC50 (Hepatitis C virus [2]) [µM],Compound,selectivity ratio [1],CC50 at 48 h [3] [µM],also measured
4.63,CC1=NN(c2ccc(C(F)(F)F)cc2)C(=O)/C1=C/c1cn(CC(O)CNCCCN2CCOCC2)c2ccccc12 (racemic),2.44,11.3,–
0.74,CC1=NN(c2cccc(F)c2)C(=O)/C1=C/c1cn(C[C@H](O)CNCCCN2CCOCC2)c2ccccc12,42,31.1,–
2.05,COc1ccc(N2N=C(C)/C(=C\c3cn(CC(O)CNCCCN4CCOCC4)c4ccccc34)C2=O)cc1 (racemic),7.53,15.4,–
17.4,CC1=NN(c2ccccc2)C(=O)/C1=C/c1cn(Cc2ccccc2)c2ccccc12,> 2.88,> 50,–
0.92,CC1=NN(c2cccc(F)c2)C(=O)/C1=C/c1cn(CC(O)CNCCCN2CCOCC2)c2ccccc12 (racemic),23.3,21.5,–
2.79,CC1=NN(c2ccccc2F)C(=O)/C1=C/c1cn(CC(O)CNCCCN2CCOCC2)c2ccccc12 (racemic),12.3,34.2,–
5.46,CC1=NN(c2ccccc2)C(=O)/C1=C/c1cn(CC(O)CNCCN2CCOCC2)c2ccccc12 (racemic),7.76,42.4,–
8.06,CC1=NN(c2ccccc2)C(=O)/C1=C/c1cn(C[C@@H](O)CNCCCN2CCOCC2)c2ccccc12,2.67,21.5,–
> 50,CC1=NN(C)C(=O)/C1=C/c1cn(CC2CO2)c2ccccc12 (centres undefined),–,> 50,–
3.06,CC1=NN(c2ccc(C)cc2)C(=O)/C1=C/c1cn(CC2CO2)c2ccccc12 (centres undefined),4.24,13.2,–
2.03,CC1=NN(c2ccccc2)C(=O)/C1=C/c1cn(CC(O)CNCCCCN2CCOCC2)c2ccccc12 (racemic),4,8.13,–
2.65,CC1=NN(c2cccc(F)c2)C(=O)/C1=C/c1cn(CC2CO2)c2ccccc12 (centres undefined),9.67,25.6,–
21.5,CC1=NN(c2ccccc2)C(=O)/C1=C/c1cn(CC2CC2)c2ccccc12,> 2.32,> 50,–
2.04,CC1=NN(c2ccccc2)C(=O)/C1=C/c1cn(CC(O)CNCCCN2CCOCC2)c2ccccc12 (racemic),17.6,35.8,–
7.12,CC1=NN(c2ccc(F)cc2)C(=O)/C1=C/c1cn(C[C@@H](O)CNCCCN2CCOCC2)c2ccccc12,4.86,34.6,–
5.94,CC1=NN(c2cccc(C(F)(F)F)c2)C(=O)/C1=C/c1cn(CC2CO2)c2ccccc12 (centres undefined),4.23,25.1,–
